Values after ≈ are worked out from the molar mass of the structure shown.
How the values were obtained:
[1] = Solubility of the compound at pH 7.4 after 18 hrs by UV spectroscopic analysis; format: physicochemical; conditions: buffer
How it was run: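 Kinetic solubility. A 10 mM stock is diluted 1:100 into PBS pH 7.4 and incubated 18 h at room temperature, then filtered; the filtrate is mixed 1:1 with 1-propanol. UV spectrum (250–500 nm) compared by AUC with a 1-propanol/PBS reference. Single experiment in triplicate.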

[2] = Permeability of the compound at pH 7.4 after 30 mins by PAMPA; format: ADME; conditions: read-out: permeability
How it was run: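 PAMPA at pH 7.4. A 10 mM DMSO stock is diluted into system solution buffer; its UV spectrum serves as reference. Membrane painted with GIT lipid, acceptor chamber holds acceptor solution buffer. Sandwich stirred for 30 min, aqueous boundary layer set to 40. Donor and acceptor UV spectra read at 250–500 nm. Permeability coefficient from the AUCs of reference, donor and acceptor. Single experiment in triplicate.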

[3] = Dissociation constant, pKa of the compound; format: physicochemical
Plasmodium falciparum [4] = assay: Antimalarial activity against chloroquine-sensitive Plasmodium falciparum 3D7 infected in human erythrocytes assessed as reduction in parasitemia after 72 hrs by spectrophotometry; format: functional, organism-based; conditions: 3D7, 72 h
Plasmodium falciparum [5] = assay: Antimalarial activity against chloroquine-resistant Plasmodium falciparum K1 infected in human erythrocytes assessed as reduction in parasitemia after 72 hrs by spectrophotometry; format: functional, organism-based; conditions: K1, 72 h
Plasmodium falciparum [6] = assay: Ratio of EC50 for chloroquine-resistant Plasmodium falciparum K1 infected in human erythrocytes to EC50 for chloroquine-sensitive Plasmodium falciparum 3D7 infected in human erythrocytes; format: functional
HepG2 = assay: Cytotoxicity against human HepG2 cells assessed as intracellular ATP level after 72 hrs by Celltiter-Glo luminescent assay; format: cell-based; conditions: HepG2, 72 h
[7] = Ratio of EC50 for human HepG2 cells to EC50 for Plasmodium falciparum 3D7 infected in human erythrocytes
[8] = Ratio of EC50 for human HepG2 cells to EC50 for Plasmodium falciparum K1 infected in human erythrocytes

Row | SMILES | solubility at 18 h [1] [µM] | Papp at 0.5 h [2] [×10⁻⁶ cm/s] | pKa [3] | EC50 (Plasmodium falciparum [4]) [nM] | EC50 (Plasmodium falciparum [5]) [nM] | Ratio EC50 (Plasmodium falciparum [6]) | EC50 (HepG2) [nM] | Ratio EC50 [7] | Ratio EC50 [8]
1 | Cc1cc(C)cc(Cc2ccc3c(NCCCNCc4ccco4)ccnc3c2)c1 | 4.2 (≈ 1.68 µg/mL) | 23 | 9.47 | 9 | 678 | 77 | 6270 | 712.1 | 9.2
2 | COc1cccc(CNCCCNc2ccnc3cc(CC(C)C)ccc23)c1O | 4.2 (≈ 1.65 µg/mL) | 23 | 9.47 | 20 | 8130 | 402.5 | 2920 | 144.5 | 0.4
3 | COc1cccc(CNCCCNc2ccnc3cc(-c4cc(C(F)(F)F)cc(C(F)(F)F)c4)ccc23)c1O | 32 (≈ 17.6 µg/mL) | 237 | 9.47 | 29 | 209 | 7.2 | 940 | 32.4 | 4.5
4 | COc1ccc(F)cc1CNCCCNc1ccnc2cc(-c3ccccc3)ccc12 | 32 (≈ 13.3 µg/mL) | 237 | 9.47 | 11 | 45 | 4.2 | 2960 | 276.4 | 66.3
5 | COc1ccc(-c2ccc3c(NCCCNCc4cc(F)ccc4OC)ccnc3c2)cc1 | 32 (≈ 14.3 µg/mL) | 237 | 9.47 | 96 | 29 | 0.3 | 5960 | 62.1 | 205.5
6 | COc1cccc(CNCCCNc2ccnc3cc(Oc4ccc(Cl)cc4)ccc23)c1O | 14.5 (≈ 6.73 µg/mL) | 317 | 9.28 | 11 | 785 | 70.7 | 5700 | 514 | 7
7 | COc1ccc(F)cc1CNCCCNc1ccnc2cc(Cc3ccc(F)cc3)ccc12 | 4.2 (≈ 1.88 µg/mL) | 23 | 9.47 | 75 | 580 | 7.8 | 3530 | 47.1 | 6.1
8 | CC(C)(C)c1ccc(Oc2ccc3c(NCCCNCc4ccco4)ccnc3c2)cc1 | 14.5 (≈ 6.23 µg/mL) | 317 | 9.28 | 1110 | 4810 | 4.3 | 3100 | 3 | 1
9 | COc1ccc(F)cc1CNCCCNc1ccnc2cc(-c3ccc(C(C)(C)C)cc3)ccc12 | 32 (≈ 15.1 µg/mL) | 237 | 9.47 | 144 | 1590 | 11 | 620 | 4.3 | 0.4
10 | COc1ccccc1Oc1ccc2c(NCCCNCc3ccco3)ccnc2c1 | 14.5 (≈ 5.85 µg/mL) | 317 | 9.28 | 1 | 87 | 66.9 | 6500 | 5014 | 75
11 | CC(C)(C)c1ccc(-c2ccc3c(NCCCNCc4ccco4)ccnc3c2)cc1 | 32 (≈ 13.2 µg/mL) | 237 | 9.47 | 704 | 325 | 0.5 | 3150 | 4.5 | 9.7
12 | COc1cccc(CNCCCNc2ccnc3cc(Cc4ccccc4)ccc23)c1O | 4.2 (≈ 1.8 µg/mL) | 23 | 9.47 | 17 | 6970 | 400.6 | 5720 | 328.6 | 0.8
13 | FC(F)(F)c1cccc(Cc2ccc3c(NCCCNCc4ccc5c(c4)OCO5)ccnc3c2)c1 | 4.2 (≈ 2.07 µg/mL) | 23 | 9.47 | 39 | 1310 | 33.5 | 2200 | 56.1 | 1.7
14 | c1ccc2c(-c3ccc4c(NCCCNCc5ccc6c(c5)OCO6)ccnc4c3)cccc2c1 | 32 (≈ 14.8 µg/mL) | 237 | 9.47 | 598 | 538 | 0.9 | 6570 | 11 | 12.2

Source: ChEMBL document CHEMBL1833887, “Synthesis and evaluation of 7-substituted 4-aminoquinoline analogues for antimalarial activity” (J Med Chem, 2011)
